Measurements from ChEMBL document CHEMBL2086287, “An efficient one-pot synthesis and photoinduced DNA cleavage studies of 2-chloro-3-(5-aryl-4,5-dihydroisoxazol-3-yl)quinolines” (Bioorg Med Chem Lett, 2012).

Experiments:
[1] = system: Nucleic Acid; assay: Induction of Escherichia coli pUC19 DNA cleavage assessed as conversion of supercoiled DNA to nicked form of DNA at 40 uM […] by ethidium bromide staining; type: nucleic-acid assay
Summary of the method: (§1)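 pUC-19 plasmid DNA photolysed at 365 nm for 2 h in 1:9 DMSO:Tris buffer ([…], pH 7.2) with test compound at 40–80 μM, 37 °C. A control lane without compound and dark-incubated samples were run alongside. Cleavage read by gel separation as the percentage of supercoiled (Form I) DNA converted to nicked (Form II) and linear (Form III) forms.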

[2] = system: Nucleic Acid; assay: Induction of Escherichia coli pUC19 DNA cleavage assessed as conversion of supercoiled DNA to nicked form of DNA at 60 uM treated after 2 hrs before UV-vis irradiation measured after 1 hr by ethidium bromide staining; type: nucleic-acid assay; summary of the method: as §1
[3] = system: Nucleic Acid; assay: Induction of Escherichia coli pUC19 DNA cleavage assessed as conversion of supercoiled form of DNA to nicked and linear form of DNA at 80 uM treated after 2 hrs before UV-vis irradiation measured after 1 hr by ethidium bromide staining

Row | Activity [1] [%] | Activity [2] [%] | Activity [3] [%] | SMILES
1 | 20 | 50 | 85 | Clc1nc2ccccc2cc1C1CC(c2ccc(Br)cc2)=NO1 (stereo unspecified)
2 | 20 | 50 | 85 | Oc1ccc(C2=NOC(c3cc4ccccc4nc3Cl)C2)cc1 (stereo unspecified)
3 | 20 | 50 | 85 | COc1ccc(C2=NOC(c3cc4ccccc4nc3Cl)C2)cc1 (stereo unspecified)
4 | 20 | 50 | 85 | Clc1nc2ccccc2cc1C1CC(c2ccccc2)=NO1 (stereo unspecified)
5 | 20 | 50 | 85 | Cc1ccc(C2=NOC(c3cc4ccccc4nc3Cl)C2)cc1 (stereo unspecified)
6 | 20 | 50 | 85 | Clc1ccc(C2=NOC(c3cc4ccccc4nc3Cl)C2)cc1 (stereo unspecified)
7 | 20 | 50 | 85 | O=[N+]([O-])c1ccc(C2=NOC(c3cc4ccccc4nc3Cl)C2)cc1 (stereo unspecified)
